Dynein cargo inh: blocks dynein driven cargo transport along microtubules; 3617.4 mouse cells, GR-EGFP nuclear translocation imaging; test concentration mostly 20 µM; stimulated with dexamethasone, 1 µM; active compounds read low; z-score, hits read low; 220,000 tested, 0.47% active;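 active = plate z-score of nuclear minus cytoplasmic receptor signal below a set negative limit, without overly bright fluorescence or cell loss, cut at about -3.5 in these data, passing the limit was not always enough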;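 note: z-score of nuclear minus cytoplasmic ring GR-EGFP intensity difference per well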
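Buffer or medium: Induction medium lacking tetracycline, stripped serum | Also added: Dexamethasone agonist, 1.0 µM final, for 30 min | Timing: 48 h induction, 1 h compound, 30 min dex at 37 °C | Detection: Formaldehyde fixation, Hoechst nuclear stain, 10x automated fluorescence imaging | Measure: Nuclear versus cytoplasmic GR-EGFP signal, averaged per well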
MDM2 E3 inh: inhibitors of human Mdm2 E3 ubiquitin ligase. signal enhancement, % at 5 µM. AID 1230. cell-based MDM2 ubiquitination luciferase reporter, 2 h; 0 = plate control, 100 = twice control, blank-subtracted. 210,000 tested, 0.11% active;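 active = signal enhancement of 30% or more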;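 note: luminescence tracks abundance of the self-degrading MDM2-luciferase fusion protein; higher signal means inhibition of MDM2 E3 ligase activity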
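Assay system: stable mammalian line carrying autodegrading MDM2–luciferase fusion reporter; Input: 2000 cells in each well; Compound dosing: single-point 5 µM; Schedule: 2 h compound exposure at 37 °C; Signal: SteadyLite luciferase luminescence after 15 min room-temperature reagent incubation; Evaluation: % luminescence enhancement versus blank-corrected plate control mean; Benchmarks: plate controls and plate blanks.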
S1P3 antag: antagonists of human S1P3 receptor; Q99500; CHO S1P3 NFAT-BLA reporter, FRET fluorescence, antagonist mode; inhibition, % at 4.98 µM; 170,000 tested, 0.27% active; AID 485;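 active = inhibition above the plate cutoff, the mean inhibition of test wells on that plate plus 3 SD, cut at about 28% in these data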;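 note: cells challenged with S1P at its EC80 of 0.8 µM; blue over green emission ratio from cleaved BLA substrate after 4 h stimulation; 0% = S1P-stimulated wells and 100% = unstimulated DMSO-only wells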
S1P4 antagonist: antagonists of human S1P4 receptor. O95977. S1P4-expressing cells, antagonist mode, reporter read-out. inhibition, % at 4.98 µM. 220,000 tested, 0.26% active; in the data active = inhibition above about 29%;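 note: 0% = wells stimulated with agonist and 100% = vehicle wells without agonist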
S1P4 agonist: human S1P4 receptor agonism; activation, % at 4.98 µM; 220,000 tested, 0.35% active; S1P4-expressing cell line, agonist reporter assay; in the data active = activation above about 11%;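 note: 0% = DMSO vehicle and 100% = reference agonist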
Hsp70 activator: Hsp70 transcriptional activation, primary screen. HeLa Hsp70 promoter luciferase reporter, luminescence; scaled: vehicle 0, proteasome-inhibitor control 100%. activation, % at 10 µM. 200,000 tested, 0.04% active;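 active = activation above the mean across all tested compounds plus 3 SD, cutoff set per campaign, cut at about 5.5% in these data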;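 note: 100% = MG132 at 30 µM as the positive control and 0% = DMSO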
S1P4 antag conf: confirmation of human S1P4 receptor antagonists | shares compounds with S1P4 antagonist | S1P4-expressing cell line, antagonist mode, reporter read-out | inhibition, % at 4.98 µM | 520 tested, 71% active | AID 1524; in the data active = inhibition above about 30%
S1P1 antag: counter-screen for S1P4 antagonists: antagonists of human S1P1; 520 tested, 37% active; cell-based S1P1 antagonist counterscreen, inhibition; inhibition, % at 4.98 µM; shares compounds with S1P4 antagonist; in the data active = inhibition above about 40%;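 note: receptor stimulated with S1P near its EC80; 0% = agonist stimulated wells and 100% = vehicle only wells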
Target sequence (P21453 whole entry, looked up): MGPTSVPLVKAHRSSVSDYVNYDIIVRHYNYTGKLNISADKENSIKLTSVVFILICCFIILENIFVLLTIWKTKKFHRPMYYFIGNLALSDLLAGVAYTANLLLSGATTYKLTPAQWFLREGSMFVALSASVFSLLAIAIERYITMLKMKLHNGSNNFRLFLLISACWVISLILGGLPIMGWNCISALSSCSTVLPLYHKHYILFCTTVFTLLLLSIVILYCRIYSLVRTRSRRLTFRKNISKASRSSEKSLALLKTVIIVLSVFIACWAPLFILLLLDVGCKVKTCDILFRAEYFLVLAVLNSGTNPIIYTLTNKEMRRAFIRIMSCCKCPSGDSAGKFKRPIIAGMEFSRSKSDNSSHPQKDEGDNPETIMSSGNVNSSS
Numbers without * were called inactive; / = not tested or not shown. Shown are actives, neighbours in structure and some others; about 1.3% of the full set was active somewhere.

SMILES | Dynein cargo inh | MDM2 E3 inh | S1P3 antag | S1P4 antagonist | S1P4 agonist | Hsp70 activator | S1P4 antag conf | S1P1 antag
C#CCOc1ccc(C2C3=C(COC3=O)Nc3cc4c(cc32)OCO4)cc1OC (stereo not given) | 0.573 | -6.0 | 12.7 | 38.3* | -0.4 | 0.1 | 39.4* | 79.8*
C(=N\n1cnnc1)/c1ccc2c(c1)OCCO2 | -0.719 | -6.7 | / | -0.9 | -0.9 | 0.2 | / | /
COc1ccc(CCNC(=O)Nc2cccc([N+](=O)[O-])c2)cc1 | -0.149 | -3.5 | -2.6 | -7.2 | 0.7 | -0.2 | / | /
O=C1c2cccc3c([N+](=O)[O-])ccc(c23)C(=O)N1Cc1cccnc1 | -0.335 | -17.1 | 7.0 | 72.1* | 2.1 | -0.2 | 95.3* | 42.2*
COc1ccc(C(=O)c2c(C(F)(F)F)oc3c2C(=O)c2ccccc2C3=O)cc1OC | 0.364 | -7.8 | / | 32.5* | -0.5 | -0.7 | 71.2* | 57.0*
Cc1ccc(S(=O)(=O)CCN2C=CC(C(F)(F)F)=NCC2)cc1 | 0.0528 | -14.8 | -13.3 | 32.6* | 0.3 | / | -2.8 | -11.5
O=S(=O)(Nc1ncccn1)c1ccc(NC(=S)Nc2ccccc2Cl)cc1 | 1.74 | -6.2 | -13.9 | 7.1 | -0.7 | / | / | /
O=C1C(Nc2ccc(O)cc2)=C/C(=N/S(=O)(=O)c2cccs2)c2ccccc21 | -0.572 | -22.7 | -11.9 | 86.4* | 4.0 | -0.4 | 109.1* | 94.3*
CCCc1cc(=O)[nH]c(SCCN2C(=O)c3ccccc3C2=O)n1 | -0.142 | 6.1 | -6.8 | 1.5 | 0.1 | -0.2 | / | /
COc1ccc(C(=O)Nc2cccc(C)c2)cc1S(=O)(=O)N1CCOCC1 | -1.25 | -10.7 | -6.8 | -35.4 | 0.8 | 0.5 | / | /
COc1ccc(C=C(c2nc3ccccc3s2)c2nc3ccccc3s2)cc1O | 0.528 | -9.1 | -11.8 | 29.4* | 1.6 | -0.2 | 58.2* | 15.9
Cc1onc(-c2c(F)cccc2Cl)c1-c1nnc(-c2cccc3ccccc23)o1 | 1.06 | -14.6 | -0.6 | 12.9 | -1.6 | / | / | /
Nc1[nH]nc2ncc3cc4ccccc4nc3c12 | 0.882 | 0.1 | -7.3 | -6.6 | 1.5 | -0.2 | / | /
Cc1cccnc1NC(=O)Nc1cccc(C(F)(F)F)c1 | 0.497 | -19.7 | 11.3 | -9.6 | 0.6 | 0.4 | / | /
Cc1ccccc1-c1cc2c(nn1)-c1ccccc1C2=O | -1.23 | -18.2 | / | 92.5* | -2.2 | -0.2 | 9.8 | 8.3
OCCC1CN(Cc2cc(F)ccc2-n2cccn2)CCN1C1CCCC1 (stereo not given) | -0.14 | -86.7 | -16.4 | -4.1 | 2.2 | / | / | /
COc1ccc(N2C(=O)C3CCCN3C2c2ccc(C)o2)cc1 (stereo not given) | -0.365 | -12.1 | -2.9 | -24.9 | -0.9 | 0.1 | / | /
CSC(=S)N/N=C(\C)c1ccc(Br)cc1 | -0.378 | -7.5 | -9.3 | 14.8 | 0.1 | -0.1 | / | /
Cc1ccc(C2N=C(N)Nc3nc(=O)c4ccccc4n32)cc1 (stereo not given) | 0.131 | -15.5 | -8.9 | -5.9 | 0.7 | / | / | /
CCCn1c(NC(=O)c2ccccc2)nc2ccccc21 | 2.83 | -4.0 | -59.1 | 29.5* | -3.2 | -0.2 | 4.9 | 8.9
O=C(Nc1cccc(S(=O)(=O)N2CCCCC2)c1)c1ccc([N+](=O)[O-])o1 | -1.78 | 9.9 | -14.7 | 53.8* | -4.4 | 0.8 | 95.2* | 19.2
O=C(/C=C/c1ccc([N+](=O)[O-])cc1)c1cccnc1 | -1.13 | -18.9 | -3.8 | 34.4* | 1.0 | -0.3 | 79.3* | 52.0*
O=C(CC1C(=O)NCCN1Cc1ccccc1C(F)(F)F)NCCn1cccn1 (stereo not given) | 3.84 | -9.9 | -15.6 | 5.7 | -1.0 | -0.3 | / | /
COc1ccc(/C=N/Nc2nn3cnnc3c3ccccc23)cc1 | 1.23 | -6.7 | 2.2 | 30.4* | 2.3 | / | -8.9 | -7.3
COC(CNC(=O)C1CCCN1C(=O)OCc1ccccc1)OC (stereo not given) | -0.285 | 4.7 | 1.5 | -10.9 | 1.3 | -0.4 | / | /
C/C(CC(C)(C)C1CCCCC1)=N\NC(N)=S | 2.43 | -11.0 | / | 47.7* | -0.8 | -0.4 | 66.7* | -11.1
